Experimental data from ChEMBL document CHEMBL1821696, “Substitution of the phosphonic acid and hydroxamic acid functionalities of the DXR inhibitor FR900098: an attempt to improve the activity against Mycobacterium tuberculosis” (Bioorg Med Chem Lett, 2011).
In brackets after ≈: the same amount, converted by molar mass.

Assays:
[1] = target: T1, 1-deoxy-D-xylulose 5-phosphate reductoisomerase (Mycobacterium tuberculosis) (UniProt P9WNS1); test: Inhibition of Mycobacterium tuberculosis DXR assessed as reduction of 1-deoxy-D-xylulose 5-phosphate into 2-C-methyl-D-erythritol-4-phosphate at 100 uM measured for every 5 secs upto 500 secs by spectrophotometry analysis
T1 sequence (whole entry): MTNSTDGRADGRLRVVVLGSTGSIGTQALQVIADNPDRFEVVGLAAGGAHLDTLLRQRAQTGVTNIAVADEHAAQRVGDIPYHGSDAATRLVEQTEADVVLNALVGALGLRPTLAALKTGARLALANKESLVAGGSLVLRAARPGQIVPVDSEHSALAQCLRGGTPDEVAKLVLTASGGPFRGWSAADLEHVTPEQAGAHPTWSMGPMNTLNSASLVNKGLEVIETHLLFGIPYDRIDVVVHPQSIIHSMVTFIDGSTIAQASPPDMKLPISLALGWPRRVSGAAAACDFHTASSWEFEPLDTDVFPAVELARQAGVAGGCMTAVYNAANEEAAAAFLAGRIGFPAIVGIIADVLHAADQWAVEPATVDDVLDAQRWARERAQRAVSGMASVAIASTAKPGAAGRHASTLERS
In short: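 MtDXR reaction in 50 mM HEPES-NaOH pH 7.5, 100 mM NaCl, 1.5 mM MnCl2, 0.2 mM NADPH, 0.2 mM DXP and a single inhibitor concentration. Started by adding DXP and run at 22 °C. NADPH consumption read as A340 every 5 s for 500 s. Initial velocity from the linear slope gives % inhibition relative to the uninhibited reaction.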

[2] = target: T2, 1-deoxy-D-xylulose 5-phosphate reductoisomerase (Mycobacterium tuberculosis, UniProt P9WNS1); test: Inhibition of Mycobacterium tuberculosis DXR assessed as reduction of 1-deoxy-D-xylulose 5-phosphate into 2-C-methyl-D-erythritol-4-phosphate measured for every 5 secs upto 500 secs by spectrophotometry analysis
T2 sequence (P9WNS1 whole entry): T1 sequence (whole entry)
In short: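 MtDXR in 50 mM HEPES-NaOH pH 7.5, 100 mM NaCl, 1.5 mM MnCl2, 0.2 mM NADPH and 0.2 mM DXP, started with DXP at 22 °C. A340 read every 5 s for 500 s. Six inhibitor concentrations spanning 0.01–1000. Initial-rate activities relative to the uninhibited reaction were fitted to a Hi/Lo four-parameter curve for IC50.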

[3] = tested on: Mycobacterium tuberculosis; test: Antimycobacterial activity against Mycobacterium tuberculosis by whole-cell assay; type: functional

| SMILES | inhibition [1] [%] | IC50 [2] [µM] | MIC [3] [µg/mL] |
| --- | --- | --- | --- |
| O=c1oc2cccnc2n1CCCP(=O)(O)O | 11 |  |  |
| O=C1N[C@H](CCP(=O)(O)O)CO1 | 0 |  |  |
| CC(=O)N(O)CCC1NC(=O)NC1=O (configuration not stated) | 13 |  |  |
| CC(=O)N(O)CCCc1nnn[nH]1 | 0 |  |  |
| O=P(O)(O)CCc1ccc(O)c(O)c1 | 78 | 41 | > 512 |
| CC(=O)N(O)CCc1c(C(=O)O)noc1C | 41 | 151 | > 512 |
| CC(=O)N(O)CCCC(=O)NS(C)(=O)=O | 29 |  |  |
| CC(=O)N(O)CCCC(=O)O | 0 |  |  |
| CC(=O)N(O)CCCS(=O)(=O)O | 36 | > 100 |  |
| O=c1oc2cc(Br)cnc2n1CCCP(=O)(O)O | 7 |  |  |
| O=c1cccc(CCP(=O)(O)O)n1O | 61 | 53 | > 512 |
| O=c1oc2cc(-c3ccccc3)cnc2n1CCCP(=O)(O)O | 11 |  | 256 (≈ 766 µM) |
| CC(=O)N(O)CCCP(=O)(O)OCCc1ccccc1 | 23 |  |  |
| O=C1NC(=O)C(CCP(=O)(O)O)N1 (configuration not stated) | 8 |  |  |
